Assay results taken from ChEMBL document CHEMBL2417369, “Synthesis and evaluation of heteroaryl substituted diazaspirocycles as scaffolds to probe the ATP-binding site of protein kinases” (Bioorg Med Chem, 2013).

Columns and labels:
[1] = target: Ribosomal protein S6 kinase alpha-4 (Homo sapiens) (UniProt O75676); experiment: Inhibition of MSK2 (unknown origin) at 30 uM by microfluidic mobility shift assay relative to control
Summary of the method: (§1)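 Single-point screen at 30 µM test compound across a 24-kinase panel in a microfluidic assay format. ATP was set near each enzyme's Km,[ATP]. […] The pan-AGC inhibitor H-89 served as an internal control on every assay plate.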

[2] = target: T1, Aurora kinase A (Homo sapiens) (UniProt O14965); experiment: Inhibition of AURA (unknown origin) at 30 uM by microfluidic mobility shift assay relative to control
T1 sequence (whole entry): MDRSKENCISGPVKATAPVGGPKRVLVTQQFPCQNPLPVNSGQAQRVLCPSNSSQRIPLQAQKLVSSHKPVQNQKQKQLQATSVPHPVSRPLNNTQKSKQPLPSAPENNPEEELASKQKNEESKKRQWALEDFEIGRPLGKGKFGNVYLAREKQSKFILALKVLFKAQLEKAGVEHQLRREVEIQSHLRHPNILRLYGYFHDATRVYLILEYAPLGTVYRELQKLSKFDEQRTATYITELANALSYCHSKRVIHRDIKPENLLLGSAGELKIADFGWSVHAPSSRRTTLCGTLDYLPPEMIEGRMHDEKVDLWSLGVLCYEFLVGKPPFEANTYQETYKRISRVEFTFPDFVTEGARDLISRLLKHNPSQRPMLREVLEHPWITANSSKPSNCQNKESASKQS
Summary of the method: (§2)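 Single-point screen in a 24-enzyme kinase panel using a microfluidic assay. Each compound was tested at […] with ATP at roughly the Km for each enzyme. The pan-AGC inhibitor H-89 served as an internal control on every plate.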

[3] = target: Calcium/calmodulin-dependent protein kinase type II subunit gamma (Homo sapiens) (UniProt Q13555); experiment: Inhibition of CAMK2gamma (unknown origin) at 30 uM by microfluidic mobility shift assay relative to control
[4] = target: RAC-beta serine/threonine-protein kinase (Homo sapiens, UniProt P31751); experiment: Inhibition of AKT2 (unknown origin) at 30 uM by microfluidic mobility shift assay relative to control; summary of the method: as §2
[5] = target: Glycogen synthase kinase-3 beta (Homo sapiens, UniProt P49841); experiment: Inhibition of GSK3beta (unknown origin) at 30 uM by microfluidic mobility shift assay relative to control; summary of the method: as §2
[6] = target: Ribosomal protein S6 kinase alpha-5 (Homo sapiens, UniProt O75582); experiment: Inhibition of MSK1 (unknown origin) at 30 uM by microfluidic mobility shift assay relative to control; summary of the method: as §2
[7] = target: T2, Inhibitor of nuclear factor kappa-B kinase subunit beta (Homo sapiens) (UniProt O14920); experiment: Inhibition of IKKbeta (unknown origin) at 30 uM by microfluidic mobility shift assay relative to control; summary of the method: as §1
T2 sequence (whole entry): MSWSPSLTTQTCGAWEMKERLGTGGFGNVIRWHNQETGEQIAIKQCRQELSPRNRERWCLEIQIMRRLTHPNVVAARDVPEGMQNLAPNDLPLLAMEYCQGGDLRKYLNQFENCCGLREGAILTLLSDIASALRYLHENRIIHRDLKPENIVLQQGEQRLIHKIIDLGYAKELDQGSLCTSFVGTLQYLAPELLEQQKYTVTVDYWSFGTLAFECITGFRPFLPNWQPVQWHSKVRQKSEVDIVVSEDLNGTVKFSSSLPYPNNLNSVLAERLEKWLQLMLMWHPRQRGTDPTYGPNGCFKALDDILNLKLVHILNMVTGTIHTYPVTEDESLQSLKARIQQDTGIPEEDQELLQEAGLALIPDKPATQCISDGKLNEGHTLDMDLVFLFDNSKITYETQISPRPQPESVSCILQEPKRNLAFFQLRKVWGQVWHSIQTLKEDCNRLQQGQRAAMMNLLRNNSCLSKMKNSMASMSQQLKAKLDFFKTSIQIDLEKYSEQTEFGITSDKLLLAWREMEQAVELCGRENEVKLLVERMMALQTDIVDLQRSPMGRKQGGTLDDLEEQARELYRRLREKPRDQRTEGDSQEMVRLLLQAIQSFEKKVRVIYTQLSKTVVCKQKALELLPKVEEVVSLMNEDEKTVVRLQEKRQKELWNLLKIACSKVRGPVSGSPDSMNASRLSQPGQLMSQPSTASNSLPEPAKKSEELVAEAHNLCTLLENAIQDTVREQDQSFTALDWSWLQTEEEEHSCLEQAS

[8] = target: T3, Serine/threonine-protein kinase 3 (Homo sapiens) (UniProt Q13188); experiment: Inhibition of MST2 (unknown origin) at 30 uM by microfluidic mobility shift assay relative to control; summary of the method: as §1
T3 sequence (whole entry): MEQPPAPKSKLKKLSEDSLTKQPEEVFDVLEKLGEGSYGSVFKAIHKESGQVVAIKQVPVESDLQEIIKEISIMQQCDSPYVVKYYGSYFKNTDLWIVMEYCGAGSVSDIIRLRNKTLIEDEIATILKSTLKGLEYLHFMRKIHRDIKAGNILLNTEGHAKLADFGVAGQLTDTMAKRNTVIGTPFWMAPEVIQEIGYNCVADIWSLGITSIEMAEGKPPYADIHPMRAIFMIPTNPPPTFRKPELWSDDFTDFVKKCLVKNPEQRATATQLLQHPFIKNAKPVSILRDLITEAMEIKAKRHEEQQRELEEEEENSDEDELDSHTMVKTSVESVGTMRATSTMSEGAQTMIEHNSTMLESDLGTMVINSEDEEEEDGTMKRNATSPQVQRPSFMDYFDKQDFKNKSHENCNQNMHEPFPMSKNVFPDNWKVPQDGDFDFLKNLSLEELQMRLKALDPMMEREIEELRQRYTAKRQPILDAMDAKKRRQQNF

[9] = target: Protein kinase C (PKC) (Homo sapiens) (UniProt O94806+P41743+P17252+P05129+Q05655+P05771+Q05513+Q02156+P24723+Q15139+Q04759); experiment: Inhibition of PKC (unknown origin) at 30 uM by microfluidic mobility shift assay relative to control; summary of the method: as §2
[10] = target: Proto-oncogene tyrosine-protein kinase Src (Homo sapiens, UniProt P12931); experiment: Inhibition of SRC (unknown origin) at 30 uM by microfluidic mobility shift assay relative to control; summary of the method: as §2
[11] = target: Calcium/calmodulin-dependent protein kinase type II subunit beta (Homo sapiens) (UniProt Q13554); experiment: Inhibition of CAMK2beta (unknown origin) at 30 uM by microfluidic mobility shift assay relative to control; summary of the method: as §1
[12] = target: Ribosomal protein S6 kinase beta-1 (Homo sapiens) (UniProt P23443); experiment: Inhibition of p70S6K (unknown origin) at 30 uM by microfluidic mobility shift assay relative to control
Summary of the method: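 Single-point screen against a 24-kinase panel in a commercial microfluidic assay format. Compounds were tested at 30 µM, with ATP at approximately the Km,[ATP] of each enzyme. H-89 was included on each assay plate as an internal control.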

[13] = target: Mitogen-activated protein kinase 1 (Homo sapiens, UniProt P28482); experiment: Inhibition of ERK2 (unknown origin) at 30 uM by microfluidic mobility shift assay relative to control; summary of the method: as §2
Chain of Mitogen-activated protein kinase 1 (P28482 whole entry): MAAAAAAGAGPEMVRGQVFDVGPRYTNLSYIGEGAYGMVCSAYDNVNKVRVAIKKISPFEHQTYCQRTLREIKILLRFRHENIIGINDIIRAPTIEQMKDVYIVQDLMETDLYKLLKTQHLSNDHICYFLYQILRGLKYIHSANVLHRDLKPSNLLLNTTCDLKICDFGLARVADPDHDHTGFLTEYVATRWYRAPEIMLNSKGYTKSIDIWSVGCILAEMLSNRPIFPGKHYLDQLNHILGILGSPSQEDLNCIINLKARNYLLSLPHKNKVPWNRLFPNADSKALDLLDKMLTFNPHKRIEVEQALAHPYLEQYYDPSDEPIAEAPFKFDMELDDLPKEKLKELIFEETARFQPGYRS

Chain of Calcium/calmodulin-dependent protein kinase type II subunit beta (Homo sapiens) (Q13554 whole entry): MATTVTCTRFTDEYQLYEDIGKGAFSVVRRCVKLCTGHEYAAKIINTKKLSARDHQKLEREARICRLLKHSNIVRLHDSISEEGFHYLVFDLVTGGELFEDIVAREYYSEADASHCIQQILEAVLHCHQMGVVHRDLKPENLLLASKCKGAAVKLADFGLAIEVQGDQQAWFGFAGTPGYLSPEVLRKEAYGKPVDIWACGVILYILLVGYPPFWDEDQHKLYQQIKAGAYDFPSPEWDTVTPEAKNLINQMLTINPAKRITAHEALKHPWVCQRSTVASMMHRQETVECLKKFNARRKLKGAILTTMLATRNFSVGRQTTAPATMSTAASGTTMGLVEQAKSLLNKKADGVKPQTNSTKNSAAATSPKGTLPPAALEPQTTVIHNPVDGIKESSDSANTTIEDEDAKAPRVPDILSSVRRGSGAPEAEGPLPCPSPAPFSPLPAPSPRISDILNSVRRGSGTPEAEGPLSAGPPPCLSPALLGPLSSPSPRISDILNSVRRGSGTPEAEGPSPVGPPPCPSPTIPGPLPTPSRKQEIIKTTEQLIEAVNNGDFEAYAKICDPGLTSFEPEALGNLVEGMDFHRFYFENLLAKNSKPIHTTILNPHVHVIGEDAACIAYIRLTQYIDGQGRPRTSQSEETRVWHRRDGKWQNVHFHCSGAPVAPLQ
Chain of Ribosomal protein S6 kinase alpha-4 (Homo sapiens) (O75676 whole entry, looked up): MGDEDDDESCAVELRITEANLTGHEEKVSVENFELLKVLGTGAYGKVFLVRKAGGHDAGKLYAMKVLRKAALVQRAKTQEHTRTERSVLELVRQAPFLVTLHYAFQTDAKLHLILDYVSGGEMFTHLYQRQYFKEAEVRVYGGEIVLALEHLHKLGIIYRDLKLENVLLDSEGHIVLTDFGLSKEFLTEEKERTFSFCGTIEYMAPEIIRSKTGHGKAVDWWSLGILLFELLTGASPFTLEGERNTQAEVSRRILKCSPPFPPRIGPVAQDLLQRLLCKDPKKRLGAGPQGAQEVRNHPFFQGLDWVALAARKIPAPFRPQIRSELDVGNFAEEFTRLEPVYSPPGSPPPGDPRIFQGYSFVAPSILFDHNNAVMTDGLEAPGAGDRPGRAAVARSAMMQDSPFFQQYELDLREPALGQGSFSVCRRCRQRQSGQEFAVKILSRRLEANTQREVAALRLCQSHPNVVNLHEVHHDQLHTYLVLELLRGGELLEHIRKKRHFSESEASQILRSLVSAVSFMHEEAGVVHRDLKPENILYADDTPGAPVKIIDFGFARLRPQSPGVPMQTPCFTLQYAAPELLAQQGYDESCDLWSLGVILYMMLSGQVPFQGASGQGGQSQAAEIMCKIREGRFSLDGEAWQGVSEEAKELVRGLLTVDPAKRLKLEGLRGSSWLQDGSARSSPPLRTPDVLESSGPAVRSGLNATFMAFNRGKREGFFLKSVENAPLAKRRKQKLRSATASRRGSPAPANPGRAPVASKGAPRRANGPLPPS
Chain of Glycogen synthase kinase-3 beta (P49841 whole entry, looked up): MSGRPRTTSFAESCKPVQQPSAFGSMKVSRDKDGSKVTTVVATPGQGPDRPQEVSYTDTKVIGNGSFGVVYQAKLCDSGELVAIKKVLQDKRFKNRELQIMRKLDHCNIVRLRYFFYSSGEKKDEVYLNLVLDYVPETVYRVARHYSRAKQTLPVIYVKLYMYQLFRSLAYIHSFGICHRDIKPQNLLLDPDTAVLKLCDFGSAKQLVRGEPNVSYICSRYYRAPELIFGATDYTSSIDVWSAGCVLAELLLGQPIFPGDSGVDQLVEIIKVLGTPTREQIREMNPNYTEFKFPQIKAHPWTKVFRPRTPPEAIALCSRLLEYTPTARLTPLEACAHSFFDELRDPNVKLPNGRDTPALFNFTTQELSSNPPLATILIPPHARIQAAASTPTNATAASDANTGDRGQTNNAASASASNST
Chain of Calcium/calmodulin-dependent protein kinase type II subunit gamma (Homo sapiens) (Q13555 whole entry, looked up): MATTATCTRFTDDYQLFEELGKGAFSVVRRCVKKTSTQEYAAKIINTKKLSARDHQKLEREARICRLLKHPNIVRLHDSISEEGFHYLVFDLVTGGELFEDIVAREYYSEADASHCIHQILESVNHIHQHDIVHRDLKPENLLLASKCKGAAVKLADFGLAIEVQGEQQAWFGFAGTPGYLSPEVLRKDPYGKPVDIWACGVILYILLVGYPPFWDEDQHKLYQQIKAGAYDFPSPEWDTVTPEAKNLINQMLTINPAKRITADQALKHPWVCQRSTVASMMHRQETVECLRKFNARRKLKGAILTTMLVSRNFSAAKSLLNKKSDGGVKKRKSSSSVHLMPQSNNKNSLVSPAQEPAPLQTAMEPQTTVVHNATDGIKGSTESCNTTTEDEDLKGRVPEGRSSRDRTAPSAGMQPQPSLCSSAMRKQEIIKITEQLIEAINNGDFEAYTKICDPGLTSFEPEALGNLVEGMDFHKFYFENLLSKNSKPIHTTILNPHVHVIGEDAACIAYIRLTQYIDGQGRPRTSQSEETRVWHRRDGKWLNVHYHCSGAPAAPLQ
Chain of Ribosomal protein S6 kinase beta-1 (Homo sapiens) (P23443 whole entry, looked up): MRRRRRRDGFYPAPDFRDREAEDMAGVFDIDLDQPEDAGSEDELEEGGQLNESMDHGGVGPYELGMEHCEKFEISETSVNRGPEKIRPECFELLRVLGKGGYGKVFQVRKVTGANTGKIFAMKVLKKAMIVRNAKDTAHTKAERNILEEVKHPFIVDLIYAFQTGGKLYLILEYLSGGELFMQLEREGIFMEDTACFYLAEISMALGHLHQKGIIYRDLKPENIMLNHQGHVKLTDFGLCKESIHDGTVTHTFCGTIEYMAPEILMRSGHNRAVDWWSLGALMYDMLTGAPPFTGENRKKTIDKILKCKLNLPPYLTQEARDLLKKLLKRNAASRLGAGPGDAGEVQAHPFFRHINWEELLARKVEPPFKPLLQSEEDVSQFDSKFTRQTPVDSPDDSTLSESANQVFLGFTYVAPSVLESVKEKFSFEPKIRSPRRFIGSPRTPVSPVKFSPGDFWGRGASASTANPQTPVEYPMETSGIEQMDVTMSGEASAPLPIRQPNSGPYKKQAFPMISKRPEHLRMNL
Chain of RAC-beta serine/threonine-protein kinase (P31751 whole entry): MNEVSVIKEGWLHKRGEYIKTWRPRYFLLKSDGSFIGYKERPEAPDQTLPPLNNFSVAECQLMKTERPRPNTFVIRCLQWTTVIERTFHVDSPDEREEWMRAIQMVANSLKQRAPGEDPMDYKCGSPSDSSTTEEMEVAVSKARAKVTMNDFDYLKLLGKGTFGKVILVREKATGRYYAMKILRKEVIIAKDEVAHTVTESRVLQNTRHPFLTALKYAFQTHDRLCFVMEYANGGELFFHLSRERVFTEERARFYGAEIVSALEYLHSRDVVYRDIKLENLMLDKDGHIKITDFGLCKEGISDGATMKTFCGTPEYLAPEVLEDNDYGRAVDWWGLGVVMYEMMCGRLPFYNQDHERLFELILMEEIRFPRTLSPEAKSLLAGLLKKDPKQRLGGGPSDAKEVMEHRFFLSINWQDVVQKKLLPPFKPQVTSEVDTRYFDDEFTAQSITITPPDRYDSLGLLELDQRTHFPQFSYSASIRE
Chain of Proto-oncogene tyrosine-protein kinase Src (P12931 2-536 limits assumed): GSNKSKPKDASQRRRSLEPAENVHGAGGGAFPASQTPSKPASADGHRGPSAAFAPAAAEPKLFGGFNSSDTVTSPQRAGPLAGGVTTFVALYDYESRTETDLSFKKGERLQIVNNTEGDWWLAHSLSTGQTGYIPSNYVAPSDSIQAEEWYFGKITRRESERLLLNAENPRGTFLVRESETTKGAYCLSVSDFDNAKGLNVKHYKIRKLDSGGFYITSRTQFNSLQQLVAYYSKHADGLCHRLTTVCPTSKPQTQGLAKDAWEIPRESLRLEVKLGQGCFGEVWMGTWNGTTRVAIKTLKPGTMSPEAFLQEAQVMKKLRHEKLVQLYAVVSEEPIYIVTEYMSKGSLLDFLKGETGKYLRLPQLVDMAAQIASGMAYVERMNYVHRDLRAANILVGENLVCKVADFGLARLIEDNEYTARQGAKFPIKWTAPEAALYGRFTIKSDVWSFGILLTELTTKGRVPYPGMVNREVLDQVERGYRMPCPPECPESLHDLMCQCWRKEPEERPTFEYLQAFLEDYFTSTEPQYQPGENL

| inhibition [1] [%] | inhibition [2] [%] | inhibition [3] [%] | inhibition [4] [%] | inhibition [5] [%] | inhibition [6] [%] | inhibition [7] [%] | inhibition [8] [%] | inhibition [9] [%] | inhibition [10] [%] | inhibition [11] [%] | inhibition [12] [%] | inhibition [13] [%] | SMILES |
| --- | --- | --- | --- | --- | --- | --- | --- | --- | --- | --- | --- | --- | --- |
| 100 | 64 | 17 | 98 | 21 | 100 | 95 | 10 | 0 | 64 | 29 | 98 | 74 | c1ccc(CC2CCNC3(CCN(c4ncnc5[nH]cnc45)CC3)C2)cc1 (racemic) |
| 94 | 76 | 18 | 89 | 20 | 97 | 100 | 17 | 0 | 76 | 32 | 95 | 54 | c1ccc(C2CCNC3(CCN(c4ncnc5[nH]cnc45)CC3)C2)cc1 (racemic) |
| 52 | 89 | 17 | 36 | 14 | 75 | 83 | 18 | 1 | 33 | 17 | 47 | 41 | c1ccc(CC2CCC3(CCN(c4ncnc5[nH]cnc45)CC3)NC2)cc1 (racemic) |
